This passage reports ED50 and Activity results from ChEMBL document CHEMBL1177700, “Discovery of bishomo(hetero)arylpiperazines as novel multifunctional ligands targeting dopamine D(3) and serotonin 5-HT(1A) and 5-HT(2A) receptors” (J Med Chem, 2010).

Test [1] concerns Mus musculus. The test is described as follows: Antipsychotic activity in ip dosed NMRI mouse assessed as reduction in methamphetamine-induced locomotor activity administered 30 mins prior to testing measured for 60 mins. The format is functional. The method, boiled down: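 Mice were made hyperactive by methamphetamine pretreatment, then dosed with the compound. Read-out was locomotor hypermotility. Doses ranged from 0.3 to 30 mg/kg.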

Test [2] concerns Mus musculus. The test is described as follows: Antipsychotic activity in ip dosed NMRI mouse assessed as reduction in spontaneous exploratory locomotor activity administered 30 mins prior to testing measured for 60 mins. The format is functional.
The test system of test [3] is Mus musculus. The test is described as follows: Antipsychotic activity in NMRI mouse assessed as reduction of PCP-induced locomotor activity at 10 mg/kg, ip administered 30 mins prior to testing measured for 60 mins. It is filed as functional, organism-based. Details: dose 10 mg/kg.
Test [4] concerns Mus musculus. The test is described as follows: Antipsychotic activity in NMRI mouse assessed as inhibition of PCP-induced locomotor activity at 3 mg/kg, ip administered 30 mins prior to testing measured for 60 mins. The format is functional, organism-based. Details: dose 3 mg/kg.

The source made the active and inactive calls. The rule behind the calls is not given here.

Usually ED50 stands for the midpoint of the dose-response relation. For `CN1CCN(C2=Nc3cc(Cl)ccc3Nc3ccccc32)CC1` [CLOZAPINE], the ED50 in the test on Mus musculus [1] was determined as 2.5 mg/kg; in the test with Mus musculus [2], 2.4 mg/kg. In addition, the outcome with Mus musculus [3] and in the test on Mus musculus [4] was Active.
